A selection: hits, their analogues and other compounds. The true share with any hit is near 9.8%.
PMI act hi M6P: activators of human phosphomannose isomerase at near-saturating mannose 6-phosphate; coupled PMI enzyme assay, resazurin fluorescence, 20 min; hits give high values; 1 = untreated enzyme, 0 = substrate-free blank; activation factor at 20 µM; 0.34% of 190,000 active; AID 1216;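 active = activation factor of 2 or more at 20 µM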
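assay system = human phosphomannose isomerase with PGI, G6PDH, diaphorase coupling enzymes | quantity = 15 ng/mL PMI | incubation = enzyme reaction with compound 20 min at room temperature | medium = HEPES pH 7.4 buffer with MgCl2 and Tween-20 | compound dosing = one concentration, 20 µM, in 1% DMSO | measured by = Diaphorase-driven resazurin-to-resorufin fluorescence, excitation 544, emission 590 nm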
L major viab: reduces viability of Leishmania major promastigotes | AID 1063 | inhibition, % at 10 µM | 9% of 200,000 active | resazurin fluorescence viability; in the data active = inhibition above about 50%;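 also: promastigotes grown with compound for 44 hours at 28 °C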
PMI activator: activators of human phosphomannose isomerase. P34949. purified human PMI, coupled resazurin fluorescence, 20 min; hits give high values; 1 = vehicle control, 0 substrate-free wells. activation factor at 20 µM. 0.005% of 190,000 active. AID 1214;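 active = activation factor of 2 or more at 20 µM, relative to plate controls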
WT yeast gro inh: growth inhibition of WT yeast, mitochondrial fusion screen; mitochondrial fusion phenotypic screen, WT strain; inhibition, % at 10 µM; 2.1% of 190,000 active; AID 1362; in the data active = inhibition above about 58%; tested in S. cerevisiae
Rad51 HR inh: blocks human Rad51 in homologous recombination; Q06609; hRad51 DNA strand exchange, fluorescence dequenching; inhibition, % at 10 µM; 0.085% of 200,000 active; AID 1385;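 active = inhibition above 40% at the single screening dose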
Target sequence (Q06609 whole entry, looked up): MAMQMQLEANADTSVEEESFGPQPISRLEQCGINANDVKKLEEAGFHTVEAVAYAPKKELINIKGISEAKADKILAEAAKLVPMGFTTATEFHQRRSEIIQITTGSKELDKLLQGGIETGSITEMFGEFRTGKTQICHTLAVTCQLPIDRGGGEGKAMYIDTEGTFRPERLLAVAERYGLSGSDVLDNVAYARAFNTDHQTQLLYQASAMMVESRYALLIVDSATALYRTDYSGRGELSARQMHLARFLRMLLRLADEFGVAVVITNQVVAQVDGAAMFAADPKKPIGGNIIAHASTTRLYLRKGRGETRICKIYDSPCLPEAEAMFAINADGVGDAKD
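Read-out basis: percent inhibition relative to plate controls and blanks / Assay system: human Rad51 nucleoprotein filaments preassembled on unlabelled ssDNA / Timing: filaments 15 min 37 °C, then compound 30 min / Control set: per-plate controls and blanks / Technique: fluorescence dequenching at 485/520 nm / Compound: 10 µM final, single point / Also added: Fluorescein- and BHQ1-tagged 47-mer duplex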
Calpain2 inh: inhibitors of pig calpain II. purified calpain II, fluorogenic peptide substrate, 30 min. 0.37% of 220,000 active. AID 1236. inhibition, % at 16 µM;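 active = inhibition above about 50%, limit read from the data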
Large screens that a line does not name were inactive.

Cc1cc(SCC(=O)Nc2cccc(S(=O)(=O)N3CCOCC3)c2)nc2ccccc12	none
COc1cc(/C(C)=N/Nc2ccc(C(=O)O)cc2)cc(OC)c1OC	PMI act hi M6P 2.1
CCOc1ccc(C2C(C(=O)c3ccc(C)o3)=C(O)C(=O)N2CCCN(CC)CC)cc1 (centres undefined)	none (no result: PMI act hi M6P, L major viab, PMI activator, WT yeast gro inh)
CC1(C)Cc2ccccc2-c2nnc(SCc3ccccc3)n21	none
CC1(C)c2[nH]c3ccccc3c2C[C@@H]2C(=O)N(c3ccc(F)cc3F)C(=O)N21	none (no result: PMI act hi M6P, L major viab, PMI activator, WT yeast gro inh, Calpain2 inh)
Cc1nn(C)c(C)c1C1Nc2ccccc2C(=O)N1O (centres undefined)	PMI act hi M6P 2
CC[C@H](C)[C@H](NC(=O)c1ccc(Cl)cc1)C(=O)OCC(=O)c1ccc2c(c1)NC(=O)CO2	L major viab 100
COc1ccc(-n2nc(C(C)=O)c(=O)[nH]c2=O)cc1	none
CC1Sc2n(c3ccccc3[n+]2C)N=C1c1ccccc1 (centres undefined)	L major viab 99
CC(C)(C)C(=O)NC(NC(=S)Nc1sc2c(c1C#N)CCCC2)C(Cl)(Cl)Cl (centres undefined)	none
S=C(NCc1ccccc1)N1CCN(Cc2ccc3c(c2)OCO3)CC1	L major viab 92, WT yeast gro inh 60
CCOC(=O)C1=C(C)Nc2sc(C(=O)c3ccc(OC)cc3)c(N)c2C1c1ccc(C(=O)OC)cc1 (centres undefined)	L major viab 71.4
CC(=O)N1CCN(c2ccc(NC(=O)c3ccc(C(C)(C)C)cc3)cc2)CC1	L major viab 97
Cc1ccccc1NC(=S)N(CCc1c(C)[nH]c2ccc(F)cc12)Cc1cccnc1	L major viab 100, Calpain2 inh 64
COc1ccc(N2C(=O)C3CCCCC3C2=O)cc1NC(=O)c1ccccc1 (centres undefined)	none
COc1cc(/C=N/OCC(=O)NC2CCCCC2C)ccc1OCc1ccc(Cl)cc1 (centres undefined)	L major viab 82.9
O=C(Nc1cccc(F)c1)c1ccc(-c2ccccc2C(F)(F)F)o1	none
O=C1CC(c2ccccc2Cl)=NN(c2ncnc3ccccc23)C1=O	L major viab 83
CS(=O)(=O)Nc1ccc(C(=O)NCCSCc2c(F)cccc2Cl)cc1	none
COc1cc2c(C(=O)NCc3ccc(C)o3)cn(CC(C)C)c(=O)c2cc1OC	WT yeast gro inh 74
COc1ccc(S(=O)(=O)NN(C)C(=O)c2nn(-c3ccccc3)ccc2=O)cc1	none (no result: Rad51 HR inh)
Cc1ccc(/C=N/NC(=O)c2ccncc2)s1	none (no result: PMI act hi M6P, L major viab, PMI activator, WT yeast gro inh, Rad51 HR inh)
O=C(CCC1CCCN(Cc2ccncc2)C1)NCc1ccc(F)c(F)c1 (centres undefined)	L major viab 92 (no result: Rad51 HR inh)
COc1cnc(-c2ccccn2)nc1Sc1ccc(Cl)cc1	L major viab 100
C/C(=N/NC(=O)c1ccc(C)nc1)c1ccc2c(c1)CCCC2	none
O=C(CSc1nc(-c2ccc(F)cc2)nc2c1Cc1ccccc1O2)Nc1ccc(C(=O)O)cc1	Calpain2 inh 79
CN(C)/N=C1\CCS(=O)(=O)c2sccc21	none
NCCCCCc1nnc(SCc2ccccc2Cl)o1	L major viab 98.8
Cc1cccc(N2CN=C3SCC(=O)N3C2)c1	none (no result: PMI act hi M6P, L major viab, PMI activator, WT yeast gro inh)
O=C(O)c1cc(NC(=O)c2ccc(Cl)c([N+](=O)[O-])c2)cc(C(=O)O)c1	none
CCOC(=O)c1cnc2ccc(C(=O)OC)cc2c1NCc1ccco1	none
COc1ccc(NC(=S)N(CCCN2CCC(C)CC2)Cc2cccs2)cc1	none
CCSC1=C(C#N)C2(CCCCC2)C(C#N)=C(N)N1	none
CC(=O)N1CCN(c2ccc(NC(=S)NC(=O)c3ccc(C)c([N+](=O)[O-])c3)cc2)CC1	none (no result: PMI act hi M6P, L major viab, PMI activator, WT yeast gro inh)
CCN1CCN(c2cc(C)c3cc(NC(=O)c4cccs4)ccc3n2)CC1	none (no result: PMI act hi M6P, L major viab, PMI activator, WT yeast gro inh, Rad51 HR inh)
C=CCN1C(=O)/C(=c2\sc3nc(=O)c(Cc4ccc(OC)c(OC)c4)nn3c2=O)c2ccccc21	none (no result: PMI act hi M6P, L major viab, PMI activator, WT yeast gro inh)
Cc1cnc(CN2CCCC(C(=O)c3ccc4c5c(cccc35)CC4)C2)[nH]1 (centres undefined)	L major viab 99 (no result: Rad51 HR inh)
CCOC(=O)NN1C(=O)c2ccccc2NC1c1ccc(OC)c(OC)c1 (centres undefined)	none
COc1ccc(N2CCN(C(=O)CSc3nnc(NC(=O)C4CCC4)s3)CC2)cc1	none
COc1ccc(C2C(C#N)=C(N)Oc3cc4c(cc32)OCO4)cc1 (centres undefined)	L major viab 96
O=C(O)c1cc(-c2ccccc2)nc2nc(N3CCCCC3)sc12	none
CSc1cccc(CN2CCCC(CNC(=O)c3ccc(F)cc3)C2)c1 (centres undefined)	L major viab 77
Cc1ccccc1NC(=O)c1cccc(OCc2c(C)noc2C)c1	L major viab 59.0
CC(=O)Nc1cccc(NC(C)=O)n1	none
COc1ccc(C(CCNCc2ccc(F)cc2)c2ccc(F)cc2)cc1 (centres undefined)	L major viab 72, WT yeast gro inh 59
Cc1cc(C(=O)CSc2nnc(-c3cccc(F)c3)n2N)c(C)n1Cc1ccc2c(c1)OCO2	L major viab 74.8
COc1ccc(C2=Nn3c(nnc3-c3ccccn3)SC2)cc1	none
Cc1csc(SCC(=O)NC(C)c2ccc(F)cc2)n1 (centres undefined)	none
Cc1nc(NC(=O)c2ccc(Cl)cc2)sc1Cc1ccc2c(c1)OCO2	L major viab 73
CCOc1ccc(NC2=C(OC)C(=O)c3ccccc3C2=O)cc1	none
OC1CCCN(Cc2cccc3ccccc23)C1 (centres undefined)	none
CCN(CC)CCN1C(=O)c2ccccc2NC1c1ccc(Br)cc1 (centres undefined)	L major viab 97
CNC(=S)NNC(=O)c1ccccc1Cl	none (no result: PMI act hi M6P, L major viab, PMI activator, WT yeast gro inh)
N#C/C(=C\c1ccccn1)c1nc2ccccc2s1	WT yeast gro inh 59 (no result: Rad51 HR inh)
Brc1ccc(-c2ncc3ccccn23)cc1	none (no result: PMI act hi M6P, L major viab, PMI activator, WT yeast gro inh, Rad51 HR inh)
O=C(COC(=O)C1CCN(S(=O)(=O)c2ccccc2)CC1)NC(=O)c1ccc(OC(F)F)cc1	L major viab 57.3
CCOc1cc(CN2CCC(CO)(Cc3cccc(C(F)(F)F)c3)CC2)ccc1OC	L major viab 84.9 (no result: Rad51 HR inh)
O=C(O)c1ccc(NC(=S)NC(=O)c2cccc(COc3ccccc3)c2)cc1	WT yeast gro inh 91
Cc1cc(C(=O)N/N=C/c2ccc([N+](=O)[O-])s2)n[nH]1	none (no result: PMI act hi M6P, L major viab, PMI activator, WT yeast gro inh)
NC(N)=N/N=C/c1cccc(Cl)c1Cl	L major viab 100
CN(C)CC(O)COC(c1ccc(Cl)cc1)c1ccc(Cl)cc1 (centres undefined)	L major viab 99.3
COC(=O)C1=C(C)N(c2ccc(C)c(C)c2)/C(=C/c2cccs2)C1=O	L major viab 82

Screens: PubChem BioAssay, several laboratories
